pIC50: −log10 of the molar value. Active and inactive are the calls of the source. The rule behind the calls is not given here.
Legend:
[1] = system: HUVEC; experiment: Cytotoxicity against HUVEC cells after 48 hrs by WST8 assay; format: functional, cell-based; settings: Homo sapiens
Procedure, shortened: (§1)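 WST-8 viability after 48 h exposure to a concentration series. Plating was 1 × 10^4 or 5 × 10^3 cells per well. HeLa and HuH-7 were grown in DMEM and HCT116 in RPMI 1640, each with 10% FBS. HUVEC were grown in endothelial cell growth medium. Kit reagent was added for 30–180 min at 37 °C, then absorbance was read at 450 nm. Doxorubicin was the positive control.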

[2] = system: HeLa; experiment: Induction of apoptosis in human HeLa cells assessed as DNA fragmentation at 0.2 uM after 48 hrs by TUNEL assay; format: functional, cell-based
Procedure, shortened: (§2)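 HeLa cells were plated at 2.5 × 10^4 per chamber-slide well and exposed for 48 h at 37 °C. Doses were 4.0 μM test agent or 0.2 μM doxorubicin (positive control). DNA fragmentation was detected by TUNEL (ApopTag Red) under fluorescence microscopy. Apoptotic cells were counted among ≥200 cells per condition, as mean ± SD of three independent experiments.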

[3] = system: HeLa; experiment: Cytotoxicity against human HeLa cells after 48 hrs by WST8 assay; format: functional, cell-based; procedure, shortened: as §1
[4] = Cytotoxicity against human HuH7 cells after 48 hrs by WST8 assay; format: functional, cell-based; settings: Huh-7, 48 h; procedure, shortened: as §1
[5] = Cytotoxicity against human HCT116 cells after 48 hrs by WST8 assay; format: functional, cell-based; settings: HCT-116, 48 h; procedure, shortened: as §1
[6] = system: HeLa; experiment: Induction of ROS generation in human HeLa cells at 10 to 60 uM after 3 hrs by CM-H2DCFDA dye based assay; format: functional, cell-based
[7] = system: HeLa; experiment: Cytotoxicity against human HeLa cells assessed as reduction in cell viability in presence of 10 mM NAC after 48 hrs by WST8 assay; format: functional, cell-based
Procedure, shortened: (§3)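 HeLa cells were exposed to 0–30 μM agent for 48 h, with or without 10 mM N-acetylcysteine as ROS scavenger. Viability was then read by WST-8 (tetrazolium reduction, absorbance 450 nm). Data are mean ± SD, n = 3.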

[8] = system: HeLa; experiment: Induction of ROS generation in human HeLa cells at 1 uM after 3 hrs by CM-H2DCFDA dye based assay; format: functional, cell-based
Procedure, shortened: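 HeLa cells were treated with agent over 0–10 μM; the methods give 1 h and the figure legend gives 3 h. Cells were then loaded with 10 μM CM-H2DCFDA for 20 min at 37 °C and washed. DCF fluorescence was read on a plate reader at ex 490/em 535 nm, n = 3.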

[9] = system: HeLa; experiment: Induction of cell death in human HeLa cells at 10 uM after 1 hr
[10] = system: HeLa; experiment: Cytotoxicity against human HeLa cells assessed as reduction in cell viability at 10 to 30 uM in presence of 10 mM NAC after 48 hrs by WST8 assay; format: functional, cell-based; procedure, shortened: as §3
[11] = system: HeLa; experiment: Induction of apoptosis in human HeLa cells assessed as DNA fragmentation at 4 uM after 48 hrs by TUNEL assay; format: functional, cell-based; procedure, shortened: as §2

SMILES | pIC50 [1] | Activity [2] | pIC50 [3] | pIC50 [4] | pIC50 [5] | Activity [6] | Activity [7] | Activity [8] | Activity [9] | Activity [10] | Activity [11]
COc1cccc2c1C(=O)c1c(O)c3c(c(O)c1C2=O)C[C@@](O)(C(=O)CO)C[C@@H]3O[C@H]1C[C@H](N)[C@H](O)[C@H](C)O1 [DOXORUBICIN] | 6.40 | Active | 6.66 | 6.66 | 6.60 |  |  |  |  |  | 
CC(=O)Cc1c(C)c(O)c2c(c1O)C(=O)CCC2O (stereo unspecified) | 5.24 |  | < 4.52 | < 4.52 | < 4.52 |  |  |  |  |  | 
CC1=CC(=O)c2ccccc2C1=O |  |  |  |  |  | Active |  |  |  |  | 
CC/C(=C(\c1ccccc1)c1ccc(OCCN(C)C)cc1)c1ccccc1 |  |  |  |  |  |  | Active |  |  |  | 
CC(=O)Cc1c(C)c(O)c2c(c1O)C(=O)CCC2=O | 5.74 |  | 5.40 | 5.72 | 5.96 |  |  | Active | Active | inactive | Active
COc1cc(O)c2c(c1O)C(=O)[C@@H](CC(C)=O)[C@H](C)C2=O | 5.11 |  | 5.10 | 4.97 | 4.81 |  |  |  |  |  | 
COC1=CC(=O)c2c(O)c(C)c(CC(C)=O)c(O)c2C1=O [JAVANICIN] | 5.64 |  | 5.05 | 5.17 | 5.26 |  |  |  |  |  | 
COc1cc(O)c2c(c1O)[C@H](O)[C@@H]1C[C@](C)(O)OC[C@@H]1C2=O | 4.88 |  | < 4.52 | 4.57 | < 4.52 |  |  |  |  |  | 

— ChEMBL document CHEMBL3351391, “Bioactive dihydronaphthoquinone derivatives from Fusarium solani” (J Nat Prod, 2014)
